Measured values published in ChEMBL document CHEMBL4673214, “Synthesis and antibacterial bioactivities of cationic deacetyl linezolid amphiphiles” (Eur J Med Chem, 2018).
Converted amounts (≈) assume the structure as drawn. The source made the active and inactive calls. No cut-off for these calls is given here.

Columns and labels:
Klebsiella pneumoniae [1] = assay: Antibacterial activity against carbapenem-resistant Klebsiella pneumoniae clinical isolate 1 assessed as reduction in bacterial growth incubated for 16 to 20 hrs by CLSI-based broth microdilution method; type: functional; conditions: time 16-20 hrs
In short: (§1)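 Clinical isolates tested by broth microdilution in cation-adjusted Mueller-Hinton broth. Cultures grown 4-6 h (~10^8 CFU/mL) were diluted to ~10^6 CFU/mL and mixed 1:1 with compound serial dilutions made from 256 down to 0.5 µg/mL (pre-mixing). Plates held at 37 °C for 16-20 h, then read for growth. Each concentration run in duplicate, whole experiment at least twice.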

Enterobacteriaceae [2] = assay: Antibacterial activity against NDM1 producing carbapenem-resistant Enterobacteriaceae clinical isolate 7 assessed as reduction in bacterial growth incubated for 16 to 20 hrs by CLSI-based broth microdilution method; type: functional; conditions: time 16-20 hrs; in short: as §1
Enterobacteriaceae [3] = assay: Antibacterial activity against NDM1 producing carbapenem-resistant Enterobacteriaceae clinical isolate 3 assessed as reduction in bacterial growth incubated for 16 to 20 hrs by CLSI-based broth microdilution method; type: functional; conditions: time 16-20 hrs; in short: as §1
Escherichia coli = assay: Antibacterial activity against Escherichia coli ATCC 25922 assessed as reduction in bacterial growth incubated 16 to 20 hrs by CLSI-based broth microdilution method; type: functional; conditions: time 16-20 hrs
In short: (§2)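 Broth microdilution following CLSI, in cation-adjusted Mueller-Hinton broth. Inoculum from a 4-6 h culture (~10^8 CFU/mL), diluted to ~10^6 CFU/mL. Water stocks were serially diluted in MHB (256 to 0.5 µg/mL) and mixed 1:1 with the inoculum. Plates ran 16-20 h at 37 °C. MIC was read visually. Each concentration was tested in duplicate, and the experiment was repeated at least twice.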

Enterococcus faecalis = assay: Antibacterial activity against Enterococcus faecalis ATCC 29212 assessed as reduction in bacterial growth incubated 16 to 20 hrs by CLSI-based broth microdilution method; type: functional; conditions: time 16-20 hrs; in short: as §2
Enterobacteriaceae [4] = assay: Antibacterial activity against NDM1 producing carbapenem-resistant Enterobacteriaceae clinical isolate 9 assessed as reduction in bacterial growth incubated for 16 to 20 hrs by CLSI-based broth microdilution method; type: functional; conditions: time 16-20 hrs; in short: as §1
Klebsiella pneumoniae [5] = assay: Antibacterial activity against carbapenem-resistant Klebsiella pneumoniae clinical isolate 5 assessed as reduction in bacterial growth incubated for 16 to 20 hrs by CLSI-based broth microdilution method; type: functional; conditions: time 16-20 hrs; in short: as §1
Klebsiella pneumoniae [6] = assay: Antibacterial activity against carbapenem-resistant Klebsiella pneumoniae clinical isolate 3 assessed as reduction in bacterial growth incubated for 16 to 20 hrs by CLSI-based broth microdilution method; type: functional; conditions: time 16-20 hrs; in short: as §1
Enterobacteriaceae [7] = assay: Antibacterial activity against NDM1 producing carbapenem-resistant Enterobacteriaceae clinical isolate 6 assessed as reduction in bacterial growth incubated for 16 to 20 hrs by CLSI-based broth microdilution method; type: functional; conditions: time 16-20 hrs; in short: as §1
Staphylococcus aureus [8] = assay: Antibacterial activity against methicillin-resistant Staphylococcus aureus clinical isolate 4 assessed as reduction in bacterial growth incubated for 16 to 20 hrs by CLSI-based broth microdilution method; type: functional; conditions: time 16-20 hrs; in short: as §1
Staphylococcus aureus [9] = assay: Antibacterial activity against methicillin-resistant Staphylococcus aureus clinical isolate 2 assessed as reduction in bacterial growth incubated for 16 to 20 hrs by CLSI-based broth microdilution method; type: functional; conditions: time 16-20 hrs; in short: as §1
Staphylococcus aureus [10] = assay: Antibacterial activity against methicillin-resistant Staphylococcus aureus clinical isolate 5 assessed as reduction in bacterial growth incubated for 16 to 20 hrs by CLSI-based broth microdilution method; type: functional; conditions: time 16-20 hrs; in short: as §1
Staphylococcus aureus [11] = assay: Antibacterial activity against methicillin-resistant Staphylococcus aureus clinical isolate 6 assessed as reduction in bacterial growth incubated for 16 to 20 hrs by CLSI-based broth microdilution method; type: functional; conditions: time 16-20 hrs; in short: as §1
Staphylococcus aureus [12] = assay: Antibacterial activity against methicillin-resistant Staphylococcus aureus clinical isolate 9 assessed as reduction in bacterial growth incubated for 16 to 20 hrs by CLSI-based broth microdilution method; type: functional; conditions: time 16-20 hrs; in short: as §1
Cell membrane [13] = assay: Induction of cytoplasmic membrane depolarization in Escherichia coli ATCC 25922 at 20 ug/ml measured for 12 mins by DiSC35 dye-based fluorescence assay; type: subcellular; conditions: dose 20.0 µg/ml
In short: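 Mid-log bacteria were washed and resuspended at ~10^8 CFU/mL: S. aureus in PBS, E. coli in 5 mM HEPES/5 mM glucose/100 mM KCl (1:1:1). Cells were loaded with diSC35 (10 µM stock) for 30 min (S. aureus) or 40 min (E. coli, plus EDTA). Fluorescence (ex 622/em 670 nm) was read for an 8 min baseline, then every 2 min for 12 min after compound at 20 µg/mL final. Water served as control.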

Klebsiella pneumoniae [14] = assay: Antibacterial activity against carbapenem-resistant Klebsiella pneumoniae clinical isolate 4 assessed as reduction in bacterial growth incubated for 16 to 20 hrs by CLSI-based broth microdilution method; type: functional; conditions: time 16-20 hrs; in short: as §1
Klebsiella pneumoniae [15] = assay: Antibacterial activity against carbapenem-resistant Klebsiella pneumoniae clinical isolate 8 assessed as reduction in bacterial growth incubated for 16 to 20 hrs by CLSI-based broth microdilution method; type: functional; conditions: time 16-20 hrs; in short: as §1
Staphylococcus aureus [16] = assay: Antibacterial activity against methicillin-resistant Staphylococcus aureus clinical isolate 3 assessed as reduction in bacterial growth incubated for 16 to 20 hrs by CLSI-based broth microdilution method; type: functional; conditions: time 16-20 hrs; in short: as §1
Klebsiella pneumoniae [17] = assay: Antibacterial activity against carbapenem-resistant Klebsiella pneumoniae clinical isolate 2 assessed as reduction in bacterial growth incubated for 16 to 20 hrs by CLSI-based broth microdilution method; type: functional; conditions: time 16-20 hrs; in short: as §1
Enterobacteriaceae [18] = assay: Antibacterial activity against NDM1 producing carbapenem-resistant Enterobacteriaceae clinical isolate 10 assessed as reduction in bacterial growth incubated for 16 to 20 hrs by CLSI-based broth microdilution method; type: functional; conditions: time 16-20 hrs; in short: as §1
Cell membrane [19] = assay: Induction of inner membrane permeabilization in Escherichia coli ATCC 25922 at 20 ug/ml measured for 12 mins by propidium iodide staining based fluorescence microscopic analysis; conditions: dose 20.0 µg/ml
In short: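 Mid-log bacteria were washed and resuspended at ~10^8 CFU/mL and preincubated with propidium iodide (10 µM stock) for 30 min (S. aureus) or 40 min (E. coli). Fluorescence (ex 535/em 617 nm) was read on a plate for an 8 min baseline, then every 2 min for 12 min after compound at 20 µg/mL final. Water served as control.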

Enterobacteriaceae [20] = assay: Antibacterial activity against NDM1 producing carbapenem-resistant Enterobacteriaceae clinical isolate 1 assessed as reduction in bacterial growth incubated for 16 to 20 hrs by CLSI-based broth microdilution method; type: functional; conditions: time 16-20 hrs; in short: as §1
Enterobacteriaceae [21] = assay: Antibacterial activity against NDM1 producing carbapenem-resistant Enterobacteriaceae clinical isolate 8 assessed as reduction in bacterial growth incubated for 16 to 20 hrs by CLSI-based broth microdilution method; type: functional; conditions: time 16-20 hrs; in short: as §1
Staphylococcus aureus [22] = assay: Antibacterial activity against methicillin-resistant Staphylococcus aureus clinical isolate 8 assessed as reduction in bacterial growth incubated for 16 to 20 hrs by CLSI-based broth microdilution method; type: functional; conditions: time 16-20 hrs; in short: as §1
Staphylococcus aureus [23] = assay: Antibacterial activity against methicillin-resistant Staphylococcus aureus clinical isolate 7 assessed as reduction in bacterial growth incubated for 16 to 20 hrs by CLSI-based broth microdilution method; type: functional; conditions: time 16-20 hrs; in short: as §1
Cell membrane [24] = assay: Induction of outer membrane permeabilization in Escherichia coli ATCC 25922 at 20 ug/ml measured for 12 mins by NPN dye based fluorescence assay; conditions: dose 20.0 µg/ml
In short: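 Mid-log E. coli in HEPES/glucose/KCl at ~10^8 CFU/mL was preincubated 40 min with N-phenylnaphthylamine (10 µM stock). Fluorescence (ex 350/em 420 nm) was read for an 8 min baseline, then every 2 min for 12 min after compound at 20 µg/mL final. Water served as control.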

Staphylococcus aureus [25] = assay: Antibacterial activity against methicillin-resistant Staphylococcus aureus clinical isolate 1 assessed as reduction in bacterial growth incubated for 16 to 20 hrs by CLSI-based broth microdilution method; type: functional; conditions: time 16-20 hrs; in short: as §1

Row | SMILES | MIC (Klebsiella pneumoniae [1]) [µg/mL] | MIC (Enterobacteriaceae [2]) [µg/mL] | MIC (Enterobacteriaceae [3]) [µg/mL] | MIC (Escherichia coli) [µg/mL] | MIC (Enterococcus faecalis) [µg/mL] | MIC (Enterobacteriaceae [4]) [µg/mL] | MIC (Klebsiella pneumoniae [5]) [µg/mL] | MIC (Klebsiella pneumoniae [6]) [µg/mL] | MIC (Enterobacteriaceae [7]) [µg/mL] | MIC (Staphylococcus aureus [8]) [µg/mL] | MIC (Staphylococcus aureus [9]) [µg/mL] | MIC (Staphylococcus aureus [10]) [µg/mL] | MIC (Staphylococcus aureus [11]) [µg/mL] | MIC (Staphylococcus aureus [12]) [µg/mL] | Activity (Cell membrane [13]) | MIC (Klebsiella pneumoniae [14]) [µg/mL] | MIC (Klebsiella pneumoniae [15]) [µg/mL] | MIC (Staphylococcus aureus [16]) [µg/mL] | MIC (Klebsiella pneumoniae [17]) [µg/mL] | MIC (Enterobacteriaceae [18]) [µg/mL] | also measured
1 | C[C@@H](O)[C@H]1C(=O)N2C(C(=O)O)=C(S[C@@H]3CN[C@H](C(=O)N(C)C)C3)[C@H](C)[C@H]12 [MEROPENEM] | > 64 | 64 (≈ 167 µM) | 64 (≈ 167 µM) | < 0.125 | 4 (≈ 10.4 µM) | > 64 | 32 (≈ 83.4 µM) | 2 (≈ 5.22 µM) | 2 (≈ 5.22 µM) | 32 (≈ 83.4 µM) | 64 (≈ 167 µM) | 64 (≈ 167 µM) | 32 (≈ 83.4 µM) | 64 (≈ 167 µM) | inactive | 32 (≈ 83.4 µM) | 32 (≈ 83.4 µM) | 32 (≈ 83.4 µM) | > 64 | > 64 | Activity (Cell membrane [19]): inactive; MIC (Enterobacteriaceae [20]): 32 µg/mL (≈ 83.4 µM); MIC (Enterobacteriaceae [21]): > 64 µg/mL; MIC (Staphylococcus aureus [22]): 64 µg/mL (≈ 167 µM); MIC (Staphylococcus aureus [23]): 64 µg/mL (≈ 167 µM); Activity (Cell membrane [24]): inactive; MIC (Staphylococcus aureus [25]): 64 µg/mL (≈ 167 µM)
2 | CCCCCCCCCCCN(C[C@H]1CN(c2ccc(N3CCOCC3)c(F)c2)C(=O)O1)C(=O)[C@@H](N)CCCCN.Cl.Cl | 16 | 16 | 16 | 8 | 4 | 16 | 16 | 16 | 16 | 4 | 4 | 4 | 2 | 4 | Active | 16 | 16 | 2 | 16 | 16 | Activity (Cell membrane [19]): Active; MIC (Enterobacteriaceae [20]): > 64 µg/mL; MIC (Enterobacteriaceae [21]): 16 µg/mL; MIC (Staphylococcus aureus [22]): 4 µg/mL; MIC (Staphylococcus aureus [23]): 2 µg/mL; Activity (Cell membrane [24]): inactive; MIC (Staphylococcus aureus [25]): 4 µg/mL
